Compound activity: PubChem BioAssay, several laboratories
NPY1 pot ag = potentiators or agonists of human neuropeptide Y receptor Y1 | activation, % at 3.6 µM | NPY-Y1 expressing cells, potentiator/agonist activation | P25929 | 0.37% of 220,000 active; in the data active means activation above about 33%, passing the limit was not always enough;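 further: cells stimulated with NPY at EC10 then isoproterenol at EC100; 0% = low agonist plus stimulus and 100% = saturating agonist plus stimulus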
Target sequence (P25929 whole entry, looked up): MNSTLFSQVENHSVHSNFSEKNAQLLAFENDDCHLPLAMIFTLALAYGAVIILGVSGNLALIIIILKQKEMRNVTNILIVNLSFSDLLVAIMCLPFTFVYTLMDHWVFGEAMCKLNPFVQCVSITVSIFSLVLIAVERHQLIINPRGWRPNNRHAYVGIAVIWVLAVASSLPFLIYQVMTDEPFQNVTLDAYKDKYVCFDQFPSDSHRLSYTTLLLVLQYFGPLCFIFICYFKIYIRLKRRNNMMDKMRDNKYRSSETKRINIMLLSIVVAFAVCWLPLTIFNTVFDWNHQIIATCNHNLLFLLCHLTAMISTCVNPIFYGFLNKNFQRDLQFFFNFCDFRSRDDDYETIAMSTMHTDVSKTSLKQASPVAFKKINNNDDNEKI
NPY-Y2 antag = antagonists of human neuropeptide Y receptor Y2. AID 793. inhibition, % at 2.7 µM. 0.99% of 140,000 active. P49146. NPY-Y2 expressing cells, antagonist mode; in the data active means inhibition above about 17%;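 further: 0% = vehicle with agonist challenge and 100% = reference antagonist with challenge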
WT yeast gro inh = growth inhibition of WT yeast, mitochondrial fusion screen | inhibition, % at 10 µM | 2.1% of 190,000 active | mitochondrial fusion phenotypic screen, WT strain; in the data active means inhibition above about 58%; tested in S. cerevisiae
NPY-Y1 antag = NPY-Y1 (human) receptor antagonism. 1% of 200,000 active. HEK293-CNG Y1 cells, membrane potential fluorescence; NPY at EC95, then isoproterenol. P25929. inhibition, % at 3.6 µM;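 active means inhibition above the campaign mean inhibition of all tested compounds plus 3 SD, cut at about 20% in these data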;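 further: 0% = DMSO wells given NPY plus isoproterenol and 100% = isoproterenol alone without NPY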
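Test system – HEK293 Y1/CNG channel cell line · Also added – NPY agonist 25 nM, then isoproterenol 1 µM plus Ro 20-1724 25 µM · Compound dosing – one concentration, 3.6 µM, in 0.4% DMSO · Schedule – compound incubation 1 h at room temperature, readout 45 min post-stimulation · Technique – fluorescence, membrane potential probe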
RAM inhibit = blocks the yeast RAM network; S. cerevisiae dse1pr::URA3 reporter, 5-FOA growth OD615, 2 d; analog-sensitive cbk1-as2 kinase mutant strain; inhibition, % at 50 µM; 1.8% of 190,000 active; AID 868;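 active means inhibition above a set limit, 3 SD over mean compound inhibition, cut at about 8.4% in these data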;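 further: 0% = DMSO-only wells with no growth and 100% = 10 µM 1-NA-PP1 full growth; inhibition rescues growth on 5-FOA so higher OD means more RAM inhibition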
NPY-Y2 PAM-ag = human NPY-Y2 potentiation or agonism, primary screen. 0.45% of 220,000 active. AID 1359. activation, % at 3.6 µM. P49146. cells expressing NPY-Y2, potentiator/agonist read-out; in the data active means activation above about 27%;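 further: cells stimulated with NPY near EC25 plus isoproterenol at EC100; 0% = vehicle plus submaximal agonist and 100% = vehicle plus saturating agonist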
* hit, by the source's call; nt = no result shown. A selection: hits, their analogues and other compounds. The true share with any hit is near 4.9%.

SMILES	NPY1 pot ag	NPY-Y2 antag	WT yeast gro inh	NPY-Y1 antag	RAM inhibit	NPY-Y2 PAM-ag
Cc1ccc(Cl)cc1NC1=C/C(=N\S(=O)(=O)c2cccs2)c2ccccc2C1=O	37	-7	96*	-2	6	3
O=C(NCc1ccco1)C12CC3CC(CC(C3)C1)C2	-25	3	-25	1	0	-14
CCOC(=O)c1ccc(NC(=S)NCCc2ccccc2F)cc1	-3	nt	58*	5	1	-2
COc1cc(C2=Nc3ccc(Br)cc3C(c3ccccc3)N2CC(=O)NN)cc(OC)c1OC (configuration not stated)	9	nt	nt	nt	nt	13
CCOC(=O)NC(NCCc1ccccc1)(C(F)(F)F)C(F)(F)F	6	7	16	16	1	1
COc1ccc(CNc2nc3ccccc3n2CCN2CCCCC2)c(OC)c1	-29	26*	-24	29*	1	-7
CCC(C)c1ccccc1NC(=O)COC(=O)c1ccc2[nH]c3c(c2c1)CCCC3 (configuration not stated)	-18	3	62*	-2	6	3
CCOC(=O)C1=C(C)NC(=O)NC1c1ccc(Cl)cc1Cl (configuration not stated)	-2	1	16	-1	2	-7
COc1cccc(/C=C/C(=C2/C(=O)N(c3ccccc3)N=C2C)c2ccccc2)c1OC	-2	-1	-5	1	7	8
CC(C)OC(=O)c1cccnc1N1CCN(c2cccc(Cl)c2)CC1	-40	nt	73*	18	1	-31
O=c1c2ccccc2nc(/C=C/c2ccc([N+](=O)[O-])o2)n1CCCO	0	3	65*	6	1	3
CCNC(=O)c1ccccc1NC(=O)c1cccc(S(=O)(=O)N2CCC(C)CC2)c1	-30	-2	9	-6	4	-20
Clc1ccc(C2=NNC(=NCc3ccc4c(c3)OCO4)SC2)cc1	-28	6	61*	5	2	-6
CCCNC(=O)Cn1c(=O)/c(=C\c2ccc(-c3cccc([N+](=O)[O-])c3)o2)s/c1=C\C(=O)C(C)(C)C	4	1	1	-5	9.4*	14
COC(=O)c1ccc(NC(=O)Nc2ccc(F)c(Cl)c2)cc1	-7	8	62*	-1	5	1
CCN(CC)CCCn1c(C)cc2c(c1=O)C(c1cccc(Cl)c1)C(C#N)=C(N)O2 (configuration not stated)	-8	3	74*	0	1	9
COc1ccccc1C/C(N)=N/OC(=O)COc1cccc2ccccc12	-43	10	15	16	1	-26
C/C(=C\c1ccccc1)C(=O)N1CCN(c2cccc(C(F)(F)F)c2)CC1	-5	12	47	15	3	-22
Cc1ccsc1/C=N/NC(=O)c1ccc(-n2cccc2)cc1	-17	nt	10	11	5	-29
CCOC(=O)c1c(C)[nH]c(C)c1C(=O)COC(=O)/C=C/c1ccc(OC(F)F)cc1	4	1	28	-8	8	6
C[C@@H](C(=O)NCc1ccccc1)[C@H]1C[C@]1(C)[C@H](NC(=O)OCc1ccccc1)c1ccccc1	-5	7	20	4	9.5*	0
CC(=O)Nc1sc2c(c1C(c1ccc(Cl)cc1)N1CCOCC1)CCCC2 (configuration not stated)	-19	2	81*	6	2	-3
COc1ccccc1CNC(=O)CN1C(=O)CSc2ccc(S(=O)(=O)N3CCCC3)cc21	4	nt	-2	3	0	-9
COc1ccccc1Nc1ncnc2nc[nH]c12	6	2	70*	0	0	-10
CC(C)C(=O)Nc1cc(S(=O)(=O)Nc2ccc(Cl)cc2)ccc1Cl	-12	3	74*	-3	3	0
SMILES	NPY1 pot ag	NPY-Y2 antag	WT yeast gro inh	NPY-Y1 antag	RAM inhibit	NPY-Y2 PAM-ag
O=C(COC(=O)CCCOc1ccc(Cl)cc1Cl)Nc1cccc(Cl)c1	8	5	70*	14	11*	-22
CCCCCC(=O)NC(=S)Nc1ccc(N2CCCCC2)c(Cl)c1	-8	10	3	13	9.6*	-28
Cc1ccc(OCCOCCNC(C)C)c(Br)c1	5	1	9	10	2	10
CC(C)c1ccc2[nH]c(O)c(N=NC(=O)c3cccc(S(=O)(=O)Nc4ccc(Cl)cc4)c3)c2c1	5	nt	-3	0	7	18
COc1ccc2[nH]cc(C(=O)CNc3nc(C)cs3)c2c1	48*	-10	9	-18	1	39*
COC(=O)c1c(NC(NC(=O)CC(C)C)C(Cl)(Cl)Cl)sc2c1CCC2 (configuration not stated)	-11	3	28	-3	3	16
CN(C)c1ccc(-c2nn3c(C4CCCCC4)nnc3s2)cc1	-7	5	-8	4	8.6*	0
CC(=O)Nc1ccc(-c2csc(NC(=O)C3CCN(S(=O)(=O)c4cccs4)CC3)n2)cc1	-2	-1	17	5	3	9
CC(C)Cn1c(-c2csc(C(C)C)c2)n[nH]c1=S	-13	nt	67*	10	2	-6
N#CCSc1nc2ccccc2c(=O)n1CCC(=O)NC1CCCCC1	-13	0	-23	-5	4	-18
O=C(CNS(=O)(=O)c1ccccc1Br)OCC(=O)N1CCc2ccccc21	9	-1	-7	0	1	6
COc1ccccc1NC(=O)CN(c1ccc(C23CC4CC(CC(C4)C2)C3)cc1)S(C)(=O)=O	-10	4	53	1	4	0
O=C(c1ccc(COc2ccccc2Br)o1)N1CCCCCC1	-11	6	36	-3	1	4
O=C(Cn1nc(-c2ccccc2)ccc1=O)Nc1ccc(-n2cnnn2)cc1	22	nt	nt	nt	nt	19
CCC1CSC(Nc2ccc(C(=O)/C=C/c3ccc(OC)c(OC)c3)cc2)=N1 (configuration not stated)	-11	2	64*	-6	0	4
COc1ccc(C2CC(c3c(-c4ccccc4)c4cc(Cl)ccc4[nH]c3=O)=NN2C(=O)CCC(=O)O)cc1 (configuration not stated)	8	nt	-21	0	9.1*	-3
Cc1nonc1CN(C)C(=O)c1ccc(OC2CCN(Cc3ccccn3)CC2)cc1	-7	nt	1	0	-1	-4
CN(c1ccc(C(=O)N2CCCCC2)cc1)S(=O)(=O)c1ccccc1	9	2	-11	-3	0	10
CC1(C(=O)OCC(=O)Nc2ccccc2)CC1(Cl)Cl (configuration not stated)	6	nt	-12	-2	0	8
COC(=O)[C@H](Cc1ccccc1)NC(=O)O[C@@H]1C(=O)c2cc(OC)ccc2O[C@H]1c1ccc(OC)c(Br)c1	-27	1	2	-3	11*	-6
COC(=O)CN1C(c2ccc(OC)cc2)=Nc2ccc(Cl)cc2C1c1ccccc1 (configuration not stated)	-7	23*	58	25*	2	-9
CCCC[C@@H]1CNC(=S)N1CCc1cccc(F)c1	-6	nt	65*	1	0	-5
CCOc1ccc(N2C(=O)CC(Sc3nnnn3-c3ccccc3)C2=O)cc1 (configuration not stated)	-5	nt	59*	-2	8	14
O=C(O)c1ccc(N2C(=O)CC(SC(=NCc3ccc4c(c3)OCO4)Nc3ccccc3)C2=O)cc1 (configuration not stated)	1	nt	nt	nt	nt	-18
COc1ccccc1C(=O)Nc1ncc2c(n1)CC(c1ccco1)CC2=O (configuration not stated)	-1	4	10	14	0	10
CN(C)CCCN(C(=O)C1COc2ccccc2O1)c1nc2ccc(F)cc2s1 (configuration not stated)	-2	nt	-1	2	0	-7
COc1ccc(S(=O)(=O)N(C)c2ccc(C(=O)NC3CCCC3)cc2)cc1	0	nt	-1	2	0	1
